Test results reported in ChEMBL document CHEMBL4406806, “Design, Synthesis, and Characterization of Ogerin-Based Positive Allosteric Modulators for G Protein-Coupled Receptor 68 (GPR68)” (J Med Chem, 2019).
The source made the active and inactive calls. No cut-off for these calls is given here.

Assays:
Format in all cases: functional, cell-based
[1] = target: G-protein coupled receptor 68 (Homo sapiens) (UniProt Q15743); experiment: (§1) Positive allosteric modulation of human GPR68 expressed in HEK293T cells co-expressing Gs assessed as stimulation of proton-mediated cAMP production by measuring allosteric index in HBSS buffer containing pH 6.8 to 8.2 HEPES/pH 8.3 to 8.6 TAPS measured after 20 to 30 mins in presence of PDE inhibitor Ro 20-1724 by luciferase-glo reporter gene assay
G-protein coupled receptor 68 (Homo sapiens), sequence (Q15743 whole entry): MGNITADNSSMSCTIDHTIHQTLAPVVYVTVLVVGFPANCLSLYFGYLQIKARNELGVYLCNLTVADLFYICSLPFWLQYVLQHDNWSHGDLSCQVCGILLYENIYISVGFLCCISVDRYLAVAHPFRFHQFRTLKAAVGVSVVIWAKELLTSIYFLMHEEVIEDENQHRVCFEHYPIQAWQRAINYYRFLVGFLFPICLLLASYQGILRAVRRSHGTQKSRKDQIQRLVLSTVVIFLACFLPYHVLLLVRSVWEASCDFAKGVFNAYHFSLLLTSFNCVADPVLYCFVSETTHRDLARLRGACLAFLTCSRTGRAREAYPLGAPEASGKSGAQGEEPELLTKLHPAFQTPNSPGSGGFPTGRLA
Summary of the method: (§2)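 Transient co-transfection of HEK293T with receptor and GloSensor plasmids using PEI, overnight, then replated in DMEM + 1% dFBS for 6–24 h. Luciferin 3.5 mM loaded for 1 h at 37 °C in HBSS/20 mM TAPS, pH 8.40. Proton series: Ca/Mg-free HBSS with MES (pH 5.60–6.70), HEPES (6.80–8.20) or TAPS (8.30–8.60), plus 10 μM Ro 20-1724. BSA 1 mg/mL added where solubility required. Luminescence read at 20–30 min. At least six 16-point proton curves across modulator concentrations, quadruplicate, ≥3 independent assays.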

[2] = target: G-protein coupled receptor 68 (Homo sapiens) (UniProt Q15743); experiment: as §1, with “affinity cooperativity” for “index”; summary of the method: as §2
[3] = target: G-protein coupled receptor 68 (Homo sapiens) (UniProt Q15743); experiment: as §1, with “efficacy cooperativity” for “allosteric index”; summary of the method: as §2
[4] = target: G-protein coupled receptor 68 (Homo sapiens) (UniProt Q15743); experiment: as §1, with “binding affinity” for “index”; summary of the method: as §2

| Compound | Activity index [1] | log(activity) [2] | log(activity) [3] | Activity_index [1] | pKb [4] |
| --- | --- | --- | --- | --- | --- |
| Nc1cc(-c2ccccc2CO)nc(NCc2ccccc2)n1 |  | inactive | inactive | inactive | inactive |
| Nc1nc(NCCCCc2ccccc2)nc(-c2cc(Cl)ccc2CO)n1 | 6.14 | 1.09 | 0.06 |  |  |
| Nc1nc(Nc2ccccc2)nc(-c2ccccc2CO)n1 | 5.04 | 0.72 | 0.4 |  |  |
| Nc1nc(NCc2ccccc2F)nc(-c2c(F)cccc2CO)n1 | 5.4 | 1.09 | 0.09 |  |  |
| Nc1nc(NCCCc2ccc(Oc3ccccc3)cc2)nc(-c2c(F)cccc2CO)n1 | 6.1 | 1.15 | 0.01 |  |  |
| CNc1nc(NCc2ccccc2)nc(-c2ccccc2CO)n1 | 5.36 | 0.48 | 0.37 |  |  |
| Cc1cccc(CNc2nc(N)nc(-c3c(F)cccc3CO)n2)c1 | 5.42 | 0.84 | 0.14 |  |  |
| CCNc1nc(NCc2ccccc2)nc(-c2ccccc2CO)n1 | 5.34 | 0.47 | 0.25 |  |  |
| Nc1nc(NCc2ccccc2)nc(-c2ccccc2)n1 |  | inactive | inactive | inactive | inactive |
| Nc1nc(NCc2ccccc2C(F)(F)F)nc(-c2ccccc2CO)n1 | 5.96 | 0.6 | 0.31 |  |  |
| Nc1nc(NCCCCc2ccc(Oc3ccccc3)cc2)nc(-c2ccccc2CO)n1 | 5.94 | 1.03 | 0.09 |  |  |
| Cc1ccccc1CNc1nc(N)nc(-c2ccccc2CO)n1 | 5.57 | 0.54 | 0.33 |  |  |
| Nc1nc(NCCCc2ccc(Oc3ccccc3)cc2)nc(-c2ccccc2CO)n1 | 5.84 | 1.19 | -0.01 |  |  |
| Nc1nc(NCCc2ccc(Oc3ccccc3)cc2)nc(-c2c(F)cccc2CO)n1 | 6.14 | 1.14 | -0.06 |  |  |
| Nc1nc(NCc2cccc(C(F)(F)F)c2)nc(-c2ccccc2CO)n1 | 6.07 | 0.64 | 0.32 |  |  |
| Cc1ccccc1-c1nc(N)nc(NCc2ccccc2)n1 |  | inactive | inactive | inactive | inactive |

| Compound | Activity index [1] | log(activity) [2] | log(activity) [3] | Activity_index [1] | pKb [4] |
| --- | --- | --- | --- | --- | --- |
| Nc1nc(NCc2ccccc2Cl)nc(-c2ccccc2CO)n1 | 5.94 | 0.64 | 0.23 |  |  |
| Nc1nc(NCCCCc2ccccc2)nc(-c2c(F)cccc2CO)n1 | 5.34 | 1.24 | 0.06 |  |  |
| COc1ccccc1CNc1nc(N)nc(-c2c(F)cccc2CO)n1 | 5.11 | 1.12 | -0.12 |  |  |
| Nc1nc(NCc2ccc(C(F)(F)F)cc2)nc(-c2ccccc2CO)n1 | 6.1 | 0.78 | 0.3 |  |  |
| Nc1nc(NCc2ccc(Oc3ccccc3)cc2)nc(-c2cc(Cl)ccc2CO)n1 | 5.78 | 1.05 | 0.03 |  |  |
| Nc1nc(NCCCc2ccccc2)nc(-c2ccccc2CO)n1 | 6.11 | 0.81 | 0.08 |  |  |
| Nc1nc(NCCc2ccc(Oc3ccccc3)cc2)nc(-c2cc(Cl)ccc2CO)n1 | 5.87 | 1.39 | -0.04 |  |  |
| Nc1nc(NCCc2ccccc2)nc(-c2c(F)cccc2CO)n1 | 6.13 | 1.06 | 0.03 |  |  |
| Nc1nc(NCCc2ccccc2)nc(-c2ccccc2CO)n1 | 5.62 | 0.88 | 0.24 |  |  |
| Nc1nc(NCc2ccc(F)cc2)nc(-c2c(F)cccc2CO)n1 | 5.55 | 1.01 | 0.09 |  |  |
| Nc1nc(NCc2ccc(Oc3ccccc3)cc2)nc(-c2ccccc2CO)n1 | 6.14 | 0.95 | 0 |  |  |
| Nc1nc(NCCc2ccc(Oc3ccccc3)cc2)nc(-c2ccccc2CO)n1 | 5.9 | 0.83 | 0.03 |  |  |
| COc1ccccc1CNc1nc(N)nc(-c2ccccc2CO)n1 | 5.03 | 0.98 | 0.06 |  |  |
| Nc1nc(NCc2ccccc2F)nc(-c2ccccc2CO)n1 | 5.56 | 0.98 | 0.31 |  |  |
| Nc1nc(NCCCc2ccccc2)nc(-c2c(F)cccc2CO)n1 | 5.67 | 1.19 | 0.02 |  |  |

Second part, the molecule after the results:

| Activity index [1] | log(activity) [2] | log(activity) [3] | Activity_index [1] | pKb [4] | Compound |
| --- | --- | --- | --- | --- | --- |
| 5.42 | 1.09 | 0.36 |  |  | Nc1nc(NCc2ccc(F)cc2)nc(-c2ccccc2CO)n1 |
| 5.55 | 0.7 | 0.33 |  |  | Nc1nc(NCc2cccc(F)c2)nc(-c2ccccc2CO)n1 |
| 4.97 | 0.46 | 0.14 |  |  | COc1ccc(-c2nc(N)nc(NCc3ccccc3)n2)c(CO)c1 |
|  | inactive | inactive | inactive | inactive | CC(O)c1ccccc1-c1nc(N)nc(NCc2ccccc2)n1 (stereo not given) |
| 5.56 | 1.25 | -0.12 |  |  | Nc1nc(NCc2ccccc2)nc(-c2c(Cl)cccc2CO)n1 |
|  | inactive | inactive | inactive | inactive | CNCc1ccccc1-c1nc(N)nc(NCc2ccccc2)n1 |
| 5.46 | 0.64 | 0.24 |  |  | Nc1nc(NCc2ccccc2)nc(-c2ccc(F)cc2CO)n1 |
| 5.34 | 0.87 | 0.1 |  |  | CCOc1ccc(-c2nc(N)nc(NCc3ccccc3)n2)c(CO)c1 |
| 5.19 | 1.15 | 0.35 |  |  | Nc1nc(NCc2ccccc2)nc(-c2c(F)cccc2CO)n1 |
| 5.69 | 0.53 | 0.17 |  |  | CC(C)Oc1ccc(CNc2nc(N)nc(-c3ccccc3CO)n2)cc1 |
| 5.69 | 0.91 | 0.2 |  |  | Nc1nc(NCc2ccccc2)nc(-c2cc(F)ccc2CO)n1 |
| 5.22 | 0.89 | 0.23 |  |  | COc1cccc(CNc2nc(N)nc(-c3ccccc3CO)n2)c1 |
| 5.78 | 1.2 | 0.09 |  |  | Nc1nc(NCc2ccccc2)nc(-c2cc(Cl)ccc2CO)n1 |
| 5.74 | 0.56 | 0.27 |  |  | CC(C)Oc1ccc(-c2nc(N)nc(NCc3ccccc3)n2)c(CO)c1 |
| 5.77 | 0.67 | 0.04 |  |  | Nc1nc(NCc2ccc(OC3CC3)cc2)nc(-c2ccccc2CO)n1 |
|  | inactive | inactive | inactive | inactive | CC(=O)c1ccccc1-c1nc(N)nc(NCc2ccccc2)n1 |
| 5.9 | 0.48 | 0.46 |  |  | Nc1nc(NCc2cccc(Cl)c2)nc(-c2ccccc2CO)n1 |
| 5.57 | 0.81 | -0.01 |  |  | CCOc1ccc(CNc2nc(N)nc(-c3ccccc3CO)n2)cc1 |
| 4.77 | 0.61 | 0.18 |  |  | COc1ccc(CO)c(-c2nc(N)nc(NCc3ccccc3)n2)c1 |
| 4.86 | 0.59 | 0.27 |  |  | Nc1nc(NCc2ccccc2)nc(-c2cccc(F)c2CO)n1 |
| 4.86 | 0.4 | 0.3 |  |  | COc1cccc(-c2nc(N)nc(NCc3ccccc3)n2)c1CO |
| 5.01 | 0.86 | 0.3 |  |  | NCc1ccccc1-c1nc(N)nc(NCc2ccccc2)n1 |
| 4.61 | 0.78 | 0.49 |  |  | COc1ccc(CNc2nc(N)nc(-c3ccccc3CO)n2)cc1 |
| 5.87 | 1.01 | 0.11 |  |  | Nc1nc(NCc2ccccc2)nc(-c2ccc(Cl)cc2CO)n1 |
|  | inactive |  | inactive | inactive | COc1cccc(CO)c1-c1nc(N)nc(NCc2ccccc2)n1 |
| 5.57 | 0.92 | 0.25 |  |  | Cc1cccc(CNc2nc(N)nc(-c3ccccc3CO)n2)c1 |
| 5.6 | 0.9 | 0.32 |  |  | Cc1ccc(CNc2nc(N)nc(-c3ccccc3CO)n2)cc1 |
